Tests used:
Cell line [1] = assay: Ability (36 umol/kg) tested for inhibition of BxPC-3 human pancreatic tumor growth (n=8); type: functional
Summary of the method: (§1)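 BxPC-3 human pancreatic tumour cells (5 × 10⁶) implanted subcutaneously in SCID mice. At 80–160 mm³, tumours randomised into groups. Dosing on days 1, 7, 15, 22, 26, 29 and 33, with an equal-volume vehicle control group. Tumour volume measured by Vernier calipers, followed up to 50 days. % growth = 100 × (Vt/V0), where V0 is the volume on the first treatment day.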

Cell line [2] = assay: Ability (18 umol/kg) tested for inhibition of BxPC-3 human pancreatic tumor growth (n=8); type: functional; summary of the method: as §1
Cell line [3] = assay: Ability (9 umol/kg) tested for inhibition of BxPC-3 human pancreatic tumor growth (n=8); type: functional; summary of the method: as §1
[4] = Ability (18 umol/kg) tested on mortality of non-diseased CD2F1 mice at day 8 (n=8); type: ADME; conditions: CD2F1, mouse, in vivo
Summary of the method: (§2)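 Multiple-dose toxicity in non-diseased CD2F1 mice. Five or six daily doses given (schedule days 1–5 or 1–6). Mortality recorded, reported as % mortality at day 8.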

[5] = Ability (36 umol/kg) tested on mortality of non-diseased CD2F1 mice at day 8 (n=8); type: ADME; conditions: CD2F1, mouse, in vivo; summary of the method: as §2
[6] = Ability (27 umol/kg) tested on mortality of non-diseased CD2F1 mice at day 8 (n=8); type: ADME; conditions: CD2F1, mouse, in vivo; summary of the method: as §2

Compound	Growth (Cell line [1])	Growth (Cell line [2])	Growth (Cell line [3])	mortality at 8 day [4]	mortality at 8 day [5]	mortality at 8 day [6]
CCCCCCOCC(COP(=O)(OC)OCC(COP(=O)(OC)OCC(COCCCCCC)OCCCCCC)OC(=O)CCC(=O)OC[C@H]1O[C@@H](n2ccc(N)nc2=O)C(F)(F)[C@@H]1O)OCCCCCC (stereo partly drawn)	1022%	1393%	1387%			
Nc1ccn([C@@H]2O[C@H](CO)[C@@H](O)C2(F)F)c(=O)n1 [GEMCITABINE]		2007%	1942%	0%	100%	100%

— ChEMBL document CHEMBL1139556, “Synthesis and biological evaluation of gemcitabine-lipid conjugate (NEO6002)” (Bioorg Med Chem Lett, 2005)
